Screening data from PubChem BioAssay.
Sampled rows, rich in hits. Any-hit rate of the full collection: about 0.77%.
HMGR II inh: inhibitors of class II HMG-CoA reductase from Enterococcus faecalis. purified E. faecalis HMGR, NADPH absorbance 340 nm kinetic. inhibition, % at 10 µM. actives 0.41% (n = 190,000). AID 1066;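 active = inhibition above a set limit, the median over all tested compounds plus 3 SD, cut at about 9.5% in these data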;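 also: enzyme runs in reverse so mevalonate oxidation gives rising NADPH absorbance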
Rad51 HR inh: Rad51 (human) homologous recombination inhibition | Q06609 | AID 1385 | actives 0.085% (n = 200,000) | hRad51 DNA strand exchange, fluorescence dequenching | inhibition, % at 10 µM;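 active = inhibition above 40% at the single screening dose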
Target sequence (Q06609 whole entry, looked up): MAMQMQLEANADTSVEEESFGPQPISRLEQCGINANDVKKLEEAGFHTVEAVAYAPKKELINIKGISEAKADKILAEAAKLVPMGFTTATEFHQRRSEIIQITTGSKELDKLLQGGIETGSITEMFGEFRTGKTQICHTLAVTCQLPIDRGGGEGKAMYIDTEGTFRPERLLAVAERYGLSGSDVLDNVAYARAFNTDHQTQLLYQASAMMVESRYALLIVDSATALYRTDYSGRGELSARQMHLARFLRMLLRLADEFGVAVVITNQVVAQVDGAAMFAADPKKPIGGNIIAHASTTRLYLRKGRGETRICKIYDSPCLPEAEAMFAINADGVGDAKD
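material = hRad51 filaments on single-stranded DNA | timing = filaments 15 min 37 °C, then compound 30 min | signal = FRET fluorescence dequenching, excitation 485 nm, emission 520 nm | benchmarks = control wells and blank wells on each plate | evaluation = percent inhibition relative to plate controls and blanks | compound = 10 µM final, single point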
Furin inhibitor: inhibitors of human furin | P09958 | purified furin, fluorogenic substrate cleavage | inhibition, % at 20 µM or 30 µM | actives 0.061% (n = 220,000) | AID 463115; in the data active = inhibition above about 25%
ABCB1 inh: inhibitors of human ABCB1 transporter, ABCG2 counter-screen | inhibition, % at 6.6 µM | CCRF-Adr cells, JC-1 efflux, flow cytometry | P08183 | actives 0.067% (n = 190,000); in the data active = inhibition above about 40%;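 also: higher value means more JC-1 retained so stronger ABCB1 efflux block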
PERK inhibitor: human PERK inhibition, primary cell-based screen; CHO PERK-DD fusion, SEAP luminescence translation reporter; inhibition, % at 5.6 µM; actives 0.17% (n = 220,000); AID 1416;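 active = inhibition above the mean inhibition of all tested compounds plus 3 SD, set separately per screening campaign, cut at about 2.9% in these data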;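 also: PERK kinase domain activated by AP20187 dimerizer at 100 nM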
ABCG2 block: human ABCG2 inhibition, ABCB1 as counter-screen; actives 0.1% (n = 190,000); inhibition, % at 6.6 µM; Q9UNQ0; IgMXP3 cells, JC-1 efflux, flow cytometry;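 active = inhibition above 80%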
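Times: 10 min at 25 °C | Test system: Two drug-resistant human cell lines, ABCG2 and ABCB1 | Quantity: 3 million cells/mL final, two lines in 1:1 ratio | Signal: Flow cytometry, 530 nm JC-1 signal | Dosing: Compound at 6.6 µM | Controls: Nicardipine and DMSO wells | Reagent: JC-1 as fluorescent efflux pump substrate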
Numbers stand for hits; i = inactive; nt = not tested or not shown.

SMILES	HMGR II inh	Rad51 HR inh	Furin inhibitor	ABCB1 inh	PERK inhibitor	ABCG2 block
Cc1cc([N+](=O)[O-])nn1CC(=O)Nc1ccc(F)cc1	11	i	i	i	i	i
CCOC(=O)C1CCCN(S(=O)(=O)c2ccc(OC)cc2)C1 (stereo not given)	i	46	i	i	i	i
COc1ccc(C)c2sc(N(CCCN(C)C)C(=O)c3ccc(S(=O)(=O)N(C)C)cc3)nc12	i	47.4	i	i	i	i
O=C(Nc1ccccc1)Nc1cc([N+](=O)[O-])ccc1F	i	i	i	i	i	i
CN1CCN(CCCNC(=O)c2nnc(Cc3c(F)cccc3Cl)o2)CC1	10.4	i	i	i	i	i
C=CCC1(C#N)C(SC)=NC2=C(C(=O)CC(C)(C)C2)C1c1ccc(Br)cc1 (stereo not given)	i	i	i	i	i	i
O=C(NNC(=O)C1CCCN(S(=O)(=O)c2ccc3ccccc3c2)C1)C1CC1 (stereo not given)	i	i	i	i	4.3	i
COc1ccc2oc(=Nc3ccc(C(=O)O)cc3)c(C(=O)NCc3ccco3)cc2c1	15	i	i	i	i	i
COc1ccccc1NC(=S)N(CCN1CCOCC1)Cc1ccccc1F	i	i	i	i	i	i
CCOc1ccc(-c2nnn(CC(=O)N3CCCC(C)C3)n2)cc1 (stereo not given)	13	i	i	i	i	i
Cc1occc1C(=O)N/N=C/C(Br)=C/c1ccccc1	10.0	i	i	i	i	i
O=C(Nc1ccccc1)N(CCN1CCOCC1)Cc1ccccc1F	i	i	30.0	i	i	i
O=C(NCCc1csc(-c2ccccc2)n1)c1cccs1	i	i	i	i	i	i
Cc1ccc(N2CN=c3s/c(=C\c4ccccn4)c(=O)n3C2)cc1	i	i	i	i	3.1	i
CCOC(=O)c1cc(-c2ccc(OC)cc2)n(CCC(=O)NC2CCN(Cc3ccccc3)CC2)c1C	10	i	i	i	i	i
CC(Oc1ccc(Cl)cc1Cl)C(=O)NNC(=O)C(=O)N1CCCCC1 (stereo not given)	i	i	i	nt	i	i
O=C1CC(N2CCC(c3nc4ccccc4o3)CC2)C(=O)N1Cc1cccs1 (stereo not given)	i	i	27	i	i	i
Cc1ccc(C)c(OCC(=O)Nc2cc(C(=O)O)cc(C(=O)O)c2)c1	i	nt	i	i	3.4	i
Cc1cccnc1NC(=O)Cn1nc([N+](=O)[O-])cc1C	14	i	i	i	i	i
COc1ccccc1/C=C/C(=O)OCC(=O)Nc1ccccc1Sc1ccccc1	11.2	nt	i	i	i	i
Cc1cccc(NC(=S)N2CCN(Cc3ccc4c(c3)OCO4)CC2)c1C	i	i	i	i	i	i
CCOC(=O)/C(C#N)=C/c1ccc(N2CCN(C)CC2)cc1	i	i	i	i	i	i
O=c1c2ccccc2nc(/C=C/c2cccnc2)n1CCc1ccccc1	nt	i	i	nt	i	nt
C=C1CCN([C@@H](CC(C)C)C(=O)NCCC(C)C)S(=O)(=O)c2ccccc21	nt	i	nt	nt	nt	nt
COc1ccc(N=C2S/C(=C\c3ccc(N4CCOCC4)o3)C(=O)N2CCc2c[nH]c3ccccc23)cc1	i	i	i	i	i	i
SMILES	HMGR II inh	Rad51 HR inh	Furin inhibitor	ABCB1 inh	PERK inhibitor	ABCG2 block
NC(=S)N/N=C\c1c(OCc2ccccc2Cl)ccc2ccccc12	i	nt	i	i	i	i
Cc1cccc(N2CC(=O)N(c3cccc(C)c3)CC2=O)c1	i	i	i	i	i	i
CC(=O)NC(Cc1cccc(F)c1)C(=O)NC1CCN(c2ncccc2[N+](=O)[O-])CC1 (stereo not given)	15.5	i	i	i	i	i
CCCNC(=O)CN1C(=O)NC(CCc2ccccc2)C1=O (stereo not given)	11.7	i	i	i	i	i
Cc1c(NC(=O)COC(=O)c2ccc(F)c(S(=O)(=O)N3CCOCC3)c2)c(=O)n(-c2ccccc2)n1C	i	i	i	i	i	i
CN1CCN(C(=O)/C(C#N)=C/c2ccc(OC(F)F)cc2)CC1	nt	44.0	i	nt	i	nt
COc1cc(/C=N/NC(=O)c2cc(-c3ccccc3)sc2N)cc(OC)c1OC	nt	i	i	nt	i	nt
COc1ccccc1NC(=O)Cn1cnc2c(cnn2-c2ccccc2)c1=O	12	i	i	i	i	i
O=C(N/N=C/c1ccncc1)c1ccccc1	i	i	i	i	3.6	i
Nc1nc(-c2ccc(Cl)cc2Cl)cn1N	i	i	i	i	3.1	i
CCCN(CCC)C(=O)c1cc([N+](=O)[O-])cc2c1-c1ccc([N+](=O)[O-])cc1C2=C(C#N)C#N	nt	i	i	nt	i	nt
CC1CCCCC1NC(=S)Nc1ccc(Cl)cc1Cl (stereo not given)	i	41	i	i	i	i
Cc1nc2cc(-c3cccc(F)c3)nn2c(C)c1CCC(=O)N1CCN(c2ccccn2)CC1	nt	i	i	nt	nt	nt
COc1ccc(N2CCN(C(CNC(=O)C(C)(C)C)c3ccco3)CC2)cc1 (stereo not given)	10.9	i	i	i	i	i
CCOC(=O)c1c(-c2ccccc2)csc1NC(=O)/C(C#N)=C/c1ccc(OC)c(OC)c1	i	nt	i	i	i	i
NS(=O)(=O)c1ccc(CCNC(=O)COC(=O)C2CCCN2C(=O)c2cccs2)cc1 (stereo not given)	i	i	i	i	3.3	i
COC(=O)c1c(NC(=S)Nc2ccc(C(=O)N3CCOCC3)cc2)sc2c1CCC2	i	i	i	i	3.0	i
COc1ccc(/C=N/Nc2nc(Nc3ccccc3)nc(N3CCCC3)n2)cc1	11.2	i	i	i	i	i
COc1ccc(C(=O)N/N=C/c2ccccc2C(=O)O)cc1OC	nt	40.8	i	nt	i	nt
CCOc1ccc2nc(NCCNC(=S)NCCCN(C)C)c(C#N)cc2c1	i	i	i	i	3.0	i
C/C(=N\NC(=S)Nc1cc(S(=O)(=O)N2CCOCC2)ccc1Cl)c1ccccc1F	i	i	i	i	i	i
CN(C)c1ccc2c3c(ccc(N(C)C)c13)COC2	15	nt	i	i	i	i
Cc1cc(=O)[nH]c(SCC(=O)Nc2ccc3c(c2)OCCO3)n1	i	nt	i	i	3.3	i
CCCOc1nc(SCCC)nc2c1cnn2-c1ccccc1	nt	i	i	nt	i	nt
COc1ccc(/C=N/Nc2nc(N3CCCC3)nc(N3CCCC3)n2)cc1	i	i	i	i	i	i
Cc1nc([N+](=O)[O-])c(Br)n1CC(=O)c1cccc([N+](=O)[O-])c1	16.5	i	i	i	i	i
CCN(CC)CCOC(=O)c1ccc(NC(=O)c2ccc(Cl)c(S(=O)(=O)N3CCCCCC3)c2)cc1	i	i	i	i	i	i
CCN1CCN(C(=O)c2oc(=O)c3ccccc3c2-c2ccc(C)cc2)CC1	i	i	i	i	i	i
